Laboratory results taken from ChEMBL document CHEMBL3046615, “Isolation of nematicidal compounds from Tagetes patula L. yellow flowers: structure-activity relationship studies against cyst nematode Heterodera zeae infective stage larvae” (2011).
Calls of active or inactive are those of the source. No cut-off for these calls is given here.

How the values were obtained:
Heterodera zeae [1] = experiment: Nematicidal activity against Heterodera zeae infective stage larvae assessed as nematode mortality at 0.5% under light conditions measured 72 hr post dose by stereoscopic microscopy; format: functional
Method in brief: (§1)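 Freshly hatched H. zeae second-stage juveniles, 100 per Petri plate, three replicates. Samples in MeOH, DMSO or water were tested in glass cavity blocks; petroleum ether samples were dried onto the block and larvae transferred on agar pieces. Percentages are dilutions of 30 mg/mL stocks (extracts/fractions) or 1 mg/mL stocks (pure compounds). Incubated at 28 ± 2 °C in light or dark box; mortality averaged over three replicates.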

Heterodera zeae [2] = experiment: Nematicidal activity against Heterodera zeae infective stage larvae assessed as nematode mortality at 0.5% under light conditions measured 48 hr post dose by stereoscopic microscopy; format: functional; method in brief: as §1
Heterodera zeae [3] = experiment: Nematicidal activity against Heterodera zeae infective stage larvae assessed as nematode mortality at 1% under dark conditions measured 24 hr post dose by stereoscopic microscopy; format: functional; method in brief: as §1
Heterodera zeae [4] = experiment: Nematicidal activity against Heterodera zeae infective stage larvae assessed as nematode mortality at 0.125% under light conditions measured 48 hr post dose by stereoscopic microscopy; format: functional; method in brief: as §1
Heterodera zeae [5] = experiment: Nematicidal activity against Heterodera zeae infective stage larvae assessed as nematode mortality at 0.25% under light conditions measured 48 hr post dose by stereoscopic microscopy; format: functional; method in brief: as §1
Heterodera zeae [6] = experiment: Nematicidal activity against Heterodera zeae infective stage larvae assessed as nematode mortality at 0.125% under light conditions measured 24 hr post dose by stereoscopic microscopy; format: functional; method in brief: as §1
Heterodera zeae [7] = experiment: Nematicidal activity against Heterodera zeae infective stage larvae assessed as nematode mortality at 0.25% under light conditions measured 24 hr post dose by stereoscopic microscopy; format: functional; method in brief: as §1
Heterodera zeae [8] = experiment: Nematicidal activity against Heterodera zeae infective stage larvae assessed as nematode mortality at 0.5% under light conditions measured 24 hr post dose by stereoscopic microscopy; format: functional; method in brief: as §1
Heterodera zeae [9] = experiment: Nematicidal activity against Heterodera zeae infective stage larvae assessed as nematode mortality at 1% under light conditions measured 24 hr post dose by stereoscopic microscopy; format: functional; method in brief: as §1
Heterodera zeae [10] = experiment: Nematicidal activity against Heterodera zeae infective stage larvae assessed as nematode mortality at 0.125% under dark conditions measured 5 to 60 min post dose by stereoscopic microscopy; format: functional, organism-based
Method in brief: (§2)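 H. zeae freshly hatched second-stage juveniles, 100 per plate, three replicates, at 28 ± 2 °C under light or in a dark box. Dilutions are % of a stock: 30 mg/mL for extracts/fractions, 1 mg/mL for pure compounds. Methanol-, DMSO- or water-soluble samples were tested in glass cavity blocks. Petroleum ether-soluble samples were air-dried in the block and covered with agar pieces bearing cultured larvae. Mortality was followed over 5–60 min; each value is the mean of three experiments.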

Heterodera zeae [11] = experiment: Nematicidal activity against Heterodera zeae infective stage larvae assessed as nematode mortality at 0.25% under dark conditions measured 5 to 60 min post dose by stereoscopic microscopy; format: functional, organism-based; method in brief: as §2
Heterodera zeae [12] = experiment: Nematicidal activity against Heterodera zeae infective stage larvae assessed as nematode mortality at 0.5% under dark conditions measured 5 to 60 min post dose by stereoscopic microscopy; format: functional, organism-based; method in brief: as §2
Heterodera zeae [13] = experiment: Nematicidal activity against Heterodera zeae infective stage larvae assessed as nematode mortality at 1% under dark conditions measured 5 to 60 min post dose by stereoscopic microscopy; format: functional, organism-based; method in brief: as §2
Heterodera zeae [14] = experiment: Nematicidal activity against Heterodera zeae infective stage larvae assessed as nematode mortality at 2% under dark conditions measured 5 to 60 min post dose by stereoscopic microscopy; format: functional, organism-based; method in brief: as §2
Heterodera zeae [15] = experiment: Nematicidal activity against Heterodera zeae infective stage larvae assessed as nematode mortality at 5% under dark conditions measured 5 to 60 min post dose by stereoscopic microscopy; format: functional, organism-based; method in brief: as §2
Heterodera zeae [16] = experiment: Nematicidal activity against Heterodera zeae infective stage larvae assessed as nematode mortality at 0.125% under light conditions measured 5 to 60 min post dose by stereoscopic microscopy; format: functional, organism-based; method in brief: as §2
Heterodera zeae [17] = experiment: Nematicidal activity against Heterodera zeae infective stage larvae assessed as nematode mortality at 0.25% under light conditions measured 5 to 60 min post dose by stereoscopic microscopy; format: functional, organism-based; method in brief: as §2
Heterodera zeae [18] = experiment: Nematicidal activity against Heterodera zeae infective stage larvae assessed as nematode mortality at 0.5% under light conditions measured 5 to 60 min post dose by stereoscopic microscopy; format: functional, organism-based; method in brief: as §2
Heterodera zeae [19] = experiment: Nematicidal activity against Heterodera zeae infective stage larvae assessed as nematode mortality at 1% under light conditions measured 5 to 60 min post dose by stereoscopic microscopy; format: functional, organism-based; method in brief: as §2
Heterodera zeae [20] = experiment: Nematicidal activity against Heterodera zeae infective stage larvae assessed as nematode mortality at 2% under light conditions measured 5 to 60 min post dose by stereoscopic microscopy; format: functional, organism-based; method in brief: as §2
Heterodera zeae [21] = experiment: Nematicidal activity against Heterodera zeae infective stage larvae assessed as nematode mortality at 5% under light conditions measured 5 to 60 min post dose by stereoscopic microscopy; format: functional, organism-based; method in brief: as §2
Heterodera zeae [22] = experiment: Nematicidal activity against Heterodera zeae infective stage larvae assessed as nematode mortality at 0.125% under dark conditions measured 48 hr post dose by stereoscopic microscopy; format: functional; method in brief: as §1
Heterodera zeae [23] = experiment: Nematicidal activity against Heterodera zeae infective stage larvae assessed as nematode mortality at 0.25% under dark conditions measured 48 hr post dose by stereoscopic microscopy; format: functional; method in brief: as §1
Heterodera zeae [24] = experiment: Nematicidal activity against Heterodera zeae infective stage larvae assessed as nematode mortality at 0.125% under dark conditions measured 24 hr post dose by stereoscopic microscopy; format: functional; method in brief: as §1
Heterodera zeae [25] = experiment: Nematicidal activity against Heterodera zeae infective stage larvae assessed as nematode mortality at 0.25% under dark conditions measured 24 hr post dose by stereoscopic microscopy; format: functional; method in brief: as §1
Heterodera zeae [26] = experiment: Nematicidal activity against Heterodera zeae infective stage larvae assessed as nematode mortality at 0.5% under dark conditions measured 24 hr post dose by stereoscopic microscopy; format: functional; method in brief: as §1
Heterodera zeae [27] = experiment: Nematicidal activity against Heterodera zeae infective stage larvae assessed as nematode mortality at 1% under dark conditions measured 72 hr post dose by stereoscopic microscopy; format: functional; method in brief: as §1
Heterodera zeae [28] = experiment: Nematicidal activity against Heterodera zeae infective stage larvae assessed as nematode mortality at 1% under dark conditions measured 48 hr post dose by stereoscopic microscopy; format: functional; method in brief: as §1
Heterodera zeae [29] = experiment: Nematicidal activity against Heterodera zeae infective stage larvae assessed as nematode mortality at 1% under light conditions measured 72 hr post dose by stereoscopic microscopy; format: functional; method in brief: as §1
Heterodera zeae [30] = experiment: Nematicidal activity against Heterodera zeae infective stage larvae assessed as nematode mortality at 1% under light conditions measured 48 hr post dose by stereoscopic microscopy; format: functional; method in brief: as §1
Heterodera zeae [31] = experiment: Nematicidal activity against Heterodera zeae infective stage larvae assessed as nematode mortality at 0.125% under dark conditions measured 72 hr post dose by stereoscopic microscopy; format: functional; method in brief: as §1
Heterodera zeae [32] = experiment: Nematicidal activity against Heterodera zeae infective stage larvae assessed as nematode mortality at 0.25% under dark conditions measured 72 hr post dose by stereoscopic microscopy; format: functional; method in brief: as §1
Heterodera zeae [33] = experiment: Nematicidal activity against Heterodera zeae infective stage larvae assessed as nematode mortality at 0.5% under dark conditions measured 72 hr post dose by stereoscopic microscopy; format: functional; method in brief: as §1
Heterodera zeae [34] = experiment: Nematicidal activity against Heterodera zeae infective stage larvae assessed as nematode mortality at 0.5% under dark conditions measured 48 hr post dose by stereoscopic microscopy; format: functional; method in brief: as §1
Heterodera zeae [35] = experiment: Nematicidal activity against Heterodera zeae infective stage larvae assessed as nematode mortality at 0.125% under light conditions measured 72 hr post dose by stereoscopic microscopy; format: functional; method in brief: as §1
Heterodera zeae [36] = experiment: Nematicidal activity against Heterodera zeae infective stage larvae assessed as nematode mortality at 0.25% under light conditions measured 72 hr post dose by stereoscopic microscopy; format: functional; method in brief: as §1

Row | Compound | mortality (Heterodera zeae [1]) | mortality (Heterodera zeae [2]) | mortality (Heterodera zeae [3]) | mortality (Heterodera zeae [4]) | mortality (Heterodera zeae [5]) | mortality (Heterodera zeae [6]) | mortality (Heterodera zeae [7]) | mortality (Heterodera zeae [8]) | mortality (Heterodera zeae [9]) | Activity (Heterodera zeae [10]) | Activity (Heterodera zeae [11]) | Activity (Heterodera zeae [12]) | Activity (Heterodera zeae [13]) | Activity (Heterodera zeae [14]) | Activity (Heterodera zeae [15]) | Activity (Heterodera zeae [16]) | Activity (Heterodera zeae [17]) | Activity (Heterodera zeae [18]) | Activity (Heterodera zeae [19]) | Activity (Heterodera zeae [20]) | further results
1 | CCCCCCCCCCCCCCCCO [CETYL ALCOHOL] | 100% | 80% | 70% | 0% | 50% | 0% | 0% | 60% | 70% | inactive | inactive | inactive | inactive | inactive | inactive | inactive | inactive | inactive | inactive | inactive | Activity (Heterodera zeae [21]): inactive; mortality (Heterodera zeae [22]): 0%; mortality (Heterodera zeae [23]): 50%; mortality (Heterodera zeae [24]): 0%; mortality (Heterodera zeae [25]): 0%; mortality (Heterodera zeae [26]): 60%; mortality (Heterodera zeae [27]): 100%; mortality (Heterodera zeae [28]): 80%; mortality (Heterodera zeae [29]): 100%; mortality (Heterodera zeae [30]): 80%; mortality (Heterodera zeae [31]): 40%; mortality (Heterodera zeae [32]): 80%; mortality (Heterodera zeae [33]): 100%; mortality (Heterodera zeae [34]): 80%; mortality (Heterodera zeae [35]): 40%; mortality (Heterodera zeae [36]): 80%
2 | CCCCCCCCCCCCCC(=O)O [MYRISTIC ACID] | 50% | 30% | 50% | 20% | 20% | 20% | 20% | 30% | 40% | inactive | inactive | inactive | inactive | inactive | inactive | inactive | inactive | inactive | inactive | inactive | Activity (Heterodera zeae [21]): inactive; mortality (Heterodera zeae [22]): 20%; mortality (Heterodera zeae [23]): 30%; mortality (Heterodera zeae [24]): 20%; mortality (Heterodera zeae [25]): 30%; mortality (Heterodera zeae [26]): 50%; mortality (Heterodera zeae [27]): 90%; mortality (Heterodera zeae [28]): 60%; mortality (Heterodera zeae [29]): 80%; mortality (Heterodera zeae [30]): 50%; mortality (Heterodera zeae [31]): 50%; mortality (Heterodera zeae [32]): 80%; mortality (Heterodera zeae [33]): 80%; mortality (Heterodera zeae [34]): 50%; mortality (Heterodera zeae [35]): 40%; mortality (Heterodera zeae [36]): 50%
3 | CCCCCCCCCCCCCCCC(=O)O [PALMITIC ACID] | 70% | 50% | 80% | 0% | 10% | 0% | 0% | 0% | 0% | inactive | inactive | inactive | inactive | inactive | inactive | inactive | inactive | inactive | inactive | inactive | Activity (Heterodera zeae [21]): inactive; mortality (Heterodera zeae [22]): 0%; mortality (Heterodera zeae [23]): 20%; mortality (Heterodera zeae [24]): 0%; mortality (Heterodera zeae [25]): 0%; mortality (Heterodera zeae [26]): 0%; mortality (Heterodera zeae [27]): 80%; mortality (Heterodera zeae [28]): 80%; mortality (Heterodera zeae [29]): 80%; mortality (Heterodera zeae [30]): 70%; mortality (Heterodera zeae [31]): 50%; mortality (Heterodera zeae [32]): 70%; mortality (Heterodera zeae [33]): 70%; mortality (Heterodera zeae [34]): 50%; mortality (Heterodera zeae [35]): 0%; mortality (Heterodera zeae [36]): 50%
